Five compounds from ChEMBL document CHEMBL1137702, “Identification of hydrolytically stable and selective P2Y(1) receptor agonists” (Eur J Med Chem, 2009) can be followed below.

Series [1] concerns the target P2Y purinoceptor 2 (Homo sapiens, UniProt P41231). As to the kind of experiment: Agonist activity at human P2Y2 receptor expressed in human 1321N1 cells assessed as increase in intracellular calcium concentration by dual-excitation spectrofluorimetric analysis. Type of series: functional, cell-based. Summed up: (§1)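 1321N1 astrocytoma cells stably expressing the receptor (turkey P2Y1, human P2Y2, human P2Y4, rat P2Y6) were grown with G-418 selection. Fura-2-loaded cell suspensions were exposed at 37 °C in 10 mM HEPES-buffered saline pH 7.4 with 1 mM CaCl2 and 1 mM MgCl2. Peak [Ca2+]i rise was measured over a range of concentrations to derive EC50.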
For orientation: A change in cytosolic calcium serves as a functional read-out for many receptors and channels.

Series [2] in a line: Chemical stability assessed as hydrolysis half life at 1.5 mg at pH 1.4 measured at 24 hrs interval for 12 days by 31P NMR analysis. The class given is physicochemical. Summed up:
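1.5 mg in 0.2 M HCl/KCl with D2O, pH adjusted to 1.4, kept at 37 °C. 31P NMR spectra, 500 scans each, were recorded about every 24 h for 12 days to obtain half-life.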

Series [3] addresses T1, P2Y purinoceptor 4 (Homo sapiens, UniProt P51582). As to the kind of experiment: Antagonist activity at human P2Y4 receptor expressed in human 1321N1 cells assessed as inhibition of UTP-induced increase in intracellular calcium concentration by dual-excitation spectrofluorimetric analysis. The class given is functional, cell-based. Summed up:
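Fura-2-loaded suspensions of stably transfected 1321N1 cells were assayed at 37 °C in HEPES-buffered saline pH 7.4 with 1 mM Ca2+ and Mg2+. […] [Ca2+]i was read by dual-excitation spectrofluorometry.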

Series [4] concerns the target T2, Ectonucleoside triphosphate diphosphohydrolase 8 (Homo sapiens) (UniProt Q5MY95).
T2 sequence (whole entry): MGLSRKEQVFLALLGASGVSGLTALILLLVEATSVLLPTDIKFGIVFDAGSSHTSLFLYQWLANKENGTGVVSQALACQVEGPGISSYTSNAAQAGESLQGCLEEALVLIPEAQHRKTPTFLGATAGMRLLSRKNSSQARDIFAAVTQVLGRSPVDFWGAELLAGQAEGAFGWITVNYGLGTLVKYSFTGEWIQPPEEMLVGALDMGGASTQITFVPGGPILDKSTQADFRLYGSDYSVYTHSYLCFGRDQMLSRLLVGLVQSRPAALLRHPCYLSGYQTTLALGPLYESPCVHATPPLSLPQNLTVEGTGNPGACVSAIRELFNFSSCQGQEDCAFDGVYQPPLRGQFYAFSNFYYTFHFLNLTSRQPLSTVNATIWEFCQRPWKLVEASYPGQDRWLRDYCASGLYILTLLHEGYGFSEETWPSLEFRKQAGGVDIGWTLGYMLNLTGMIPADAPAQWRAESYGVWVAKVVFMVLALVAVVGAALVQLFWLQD
As to the kind of experiment: Inhibition of human NTPDase 8 expressed in human 293T cells. The class given is cell-based.

The target in series [5] is P2Y purinoceptor 6 (Rattus norvegicus) (UniProt Q63371). As to the kind of experiment: Agonist activity at rat P2Y6 receptor expressed in human 1321N1 cells assessed as increase in intracellular calcium concentration at 100 uM by dual-excitation spectrofluorimetric analysis. The class given is functional, cell-based.
Sequence of P2Y purinoceptor 6 (Rattus norvegicus) (Q63371 whole entry): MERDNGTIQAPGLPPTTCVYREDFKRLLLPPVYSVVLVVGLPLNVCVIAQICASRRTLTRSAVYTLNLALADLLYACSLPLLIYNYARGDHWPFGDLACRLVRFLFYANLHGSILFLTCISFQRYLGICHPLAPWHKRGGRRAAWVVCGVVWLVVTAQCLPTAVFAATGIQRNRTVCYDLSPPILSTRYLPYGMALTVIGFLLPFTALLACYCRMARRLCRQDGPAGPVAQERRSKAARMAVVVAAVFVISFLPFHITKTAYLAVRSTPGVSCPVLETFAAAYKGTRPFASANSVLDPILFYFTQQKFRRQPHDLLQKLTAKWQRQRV
In series [6] the target is T3, Ectonucleoside triphosphate diphosphohydrolase 2 (Homo sapiens) (UniProt Q9Y5L3).
T3 sequence (whole entry): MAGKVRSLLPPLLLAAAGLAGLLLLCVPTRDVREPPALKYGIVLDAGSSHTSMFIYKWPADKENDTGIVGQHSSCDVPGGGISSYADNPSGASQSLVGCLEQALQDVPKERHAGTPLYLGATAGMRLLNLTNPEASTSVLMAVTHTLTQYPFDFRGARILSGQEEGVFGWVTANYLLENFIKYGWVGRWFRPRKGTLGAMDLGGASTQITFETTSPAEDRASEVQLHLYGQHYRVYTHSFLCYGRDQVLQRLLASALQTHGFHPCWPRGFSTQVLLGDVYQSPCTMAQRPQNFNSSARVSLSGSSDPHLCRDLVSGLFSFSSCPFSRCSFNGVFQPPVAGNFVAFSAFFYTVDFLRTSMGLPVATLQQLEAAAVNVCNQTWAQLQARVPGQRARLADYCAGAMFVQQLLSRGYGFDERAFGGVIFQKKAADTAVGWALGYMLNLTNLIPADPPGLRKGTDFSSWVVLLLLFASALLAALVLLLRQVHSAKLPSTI
As to the kind of experiment: Inhibition of human NTPDase 2 expressed in human 293T cells. The class given is cell-based.

Series [7] addresses T1, P2Y purinoceptor 4. As to the kind of experiment: Agonist activity at human P2Y4 receptor expressed in human 1321N1 cells assessed as increase in intracellular calcium concentration by dual-excitation spectrofluorimetric analysis. Type of series: functional, cell-based. Summed up:
as §1

Series [8] deals with Serum. As to the kind of experiment: Metabolic stability in human serum assessed as hydrolysis half life at 0.25 mM measured for 4 days by HPLC. Type of series: ADME, cell-free. The note with it: 96 h, 250 µM. Summed up:
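Human serum (healthy donors; clotted 12 h at 4 °C, spun 1500 × g, stored −80 °C) diluted with RPMI-1640, incubated with 0.25 mM nucleotide at 37 °C for 1–96 h. Stopped with HCl, neutralized with KOH, analysed by C18 HPLC (KH2PO4 pH 4.5/acetonitrile). t1/2 from peak-area change.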

Series [9] is described as follows: Stability at 77 ug/ml after 30 mins by HPLC in presence of calf intestine alkaline phosphatase. The settings on record: cattle, isolated protein, 0.5 h. Type of series: ADME.
In series [10] the target is P2Y purinoceptor 1 (Meleagris gallopavo, UniProt P49652). As to the kind of experiment: Agonist activity at turkey P2Y1 receptor expressed in human 1321N1 cells assessed as increase in intracellular calcium concentration by dual-excitation spectrofluorimetric analysis. Type of series: functional, cell-based.
Sequence of P2Y purinoceptor 1 (P49652 whole entry): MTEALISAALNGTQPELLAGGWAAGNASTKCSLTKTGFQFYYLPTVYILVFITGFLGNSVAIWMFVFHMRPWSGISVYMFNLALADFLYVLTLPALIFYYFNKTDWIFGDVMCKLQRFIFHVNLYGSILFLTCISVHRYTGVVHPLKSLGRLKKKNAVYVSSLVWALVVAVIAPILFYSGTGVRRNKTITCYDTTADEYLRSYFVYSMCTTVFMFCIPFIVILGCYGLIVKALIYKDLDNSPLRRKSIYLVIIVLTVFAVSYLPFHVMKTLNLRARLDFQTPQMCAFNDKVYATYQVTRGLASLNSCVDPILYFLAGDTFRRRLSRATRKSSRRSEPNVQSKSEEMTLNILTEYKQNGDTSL
Series [11] is described as follows: Dissociation constant, pKa of the compound. The class given is physicochemical.

Active and inactive are the calls of the source. The calls are words filed in the database; no cut-off is given here.

Sequence of P2Y purinoceptor 2 (P41231 whole entry): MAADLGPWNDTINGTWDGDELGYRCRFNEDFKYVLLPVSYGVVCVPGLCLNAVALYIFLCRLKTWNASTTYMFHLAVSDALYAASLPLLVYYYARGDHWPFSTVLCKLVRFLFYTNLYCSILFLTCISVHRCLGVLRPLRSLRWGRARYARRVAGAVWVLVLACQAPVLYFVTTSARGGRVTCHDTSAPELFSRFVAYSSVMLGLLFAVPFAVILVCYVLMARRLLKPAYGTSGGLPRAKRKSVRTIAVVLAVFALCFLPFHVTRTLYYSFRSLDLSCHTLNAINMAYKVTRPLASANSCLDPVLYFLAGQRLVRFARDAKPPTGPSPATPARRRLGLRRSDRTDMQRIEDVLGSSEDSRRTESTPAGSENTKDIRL
T1 sequence (P51582 whole entry): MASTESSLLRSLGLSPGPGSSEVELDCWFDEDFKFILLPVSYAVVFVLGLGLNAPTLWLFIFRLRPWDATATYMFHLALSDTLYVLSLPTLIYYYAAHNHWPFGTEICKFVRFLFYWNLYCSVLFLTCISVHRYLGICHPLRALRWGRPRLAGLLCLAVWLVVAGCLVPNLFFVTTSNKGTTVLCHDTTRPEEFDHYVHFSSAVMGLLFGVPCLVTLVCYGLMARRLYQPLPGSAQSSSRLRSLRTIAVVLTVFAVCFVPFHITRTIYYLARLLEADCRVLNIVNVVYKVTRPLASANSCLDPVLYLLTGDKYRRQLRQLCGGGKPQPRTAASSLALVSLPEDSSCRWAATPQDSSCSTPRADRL

Take `CSc1nc(N)c2ncn([C@@H]3O[C@H](COP(=O)(O)OP(=O)(O)CP(=O)(O)O)[C@@H](O)[C@H]3O)c2n1`: the outcome in series [1], in series [3], in series [4], in [6] and in series [7] was inactive. In series [2], the half-life is 65 h. For the same compound, the result in series [5] was Active. Moreover, the t1/2 in series [8] worked out at 12.7 h. The Stability result in series [9] is given as “Stable”. In [10], the EC50 is 80 nM. In series [11], this compound yielded a pKa of 8.4.

As to `BP(=O)(OC[C@H]1O[C@@H](n2cnc3c(N)ncnc32)[C@H](O)[C@@H]1O)OP(=O)(O)CP(=O)(O)O` (stereo partly drawn), the result in [1], in series [3], in series [4], in [6] and in series [7] was inactive.

In the case of `BP(=O)(OC[C@H]1O[C@@H](n2cnc3c(N)nc(SC)nc32)[C@H](O)[C@@H]1O)OP(=O)(O)CP(=O)(O)O` (single isomer, unassigned; diastereomer B), the outcome in series [1], in series [3], in series [4], in series [6] and in series [7] was inactive. In addition, in series [5], the outcome was Active.

On to `BP(=O)(OC[C@H]1O[C@@H](n2cnc3c(N)ncnc32)[C@H](O)[C@@H]1O)OP(=O)(O)CP(=O)(O)O` (single isomer, unassigned; diastereomer B), for which the outcome in [1], in [3], in series [4], in series [6] and in series [7] was inactive. The result in [5] was Active.

On to `BP(=O)(OC[C@H]1O[C@@H](n2cnc3c(N)nc(SC)nc32)[C@H](O)[C@@H]1O)OP(=O)(O)CP(=O)(O)O` (single isomer, unassigned; diastereomer A), for which the outcome in series [1], in series [3], in series [4], in series [6] and in series [7] was inactive.

A word on the half-life: it is how long it takes for the measured level to halve. One may read the EC50 as the concentration at which the effect is half-maximal. For orientation: pKa means the pH at which an ionisable group is half protonated.
